Reference: paper PMC2692659 (Cellular signalling, 2009)
Where a SMILES comes first, the peptide text is derived from it.

Key:
[1] = target: T1, Arf GAP2 (Homo sapiens, UniProt Q8N6H7); assay: Cargo peptide titration in coatomer-dependent GAP assay; format: biochemical; settings: for effect of peptide on Arf GAP2 activity: LUVs PI4P 0.03 μm, 3 min 30 °C
Procedure, shortened: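 Arf GAP2 [1–521]-His6 (E. coli, refolded from inclusion bodies) at 11.4 nM, with 124 nM rat-liver coatomer. Substrate was 0.6 μM [α32P]GTP•myrArf1 on PI4P LUVs extruded through 0.03 μm pores. p23, p24 or p25 cytoplasmic-tail peptides (p25 also palmitoyl- or WRM-extended) were titrated in. Reactions ran 3 min at 30 °C. Palmitoyl-peptide data were fit to one-site binding with offset; duplicate experiments.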

[2] = tested on: Arf GAP2; assay: Effect of p25 on Arf GAP2 with and without coatomer; format: biochemical; settings: 3 min 30°C
Procedure, shortened: (§1)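 GAP enzyme was Arf GAP2 [1–521]-His6 or His10-[325–724]ASAP1. Mixtures held 0.6 μM [α32P]GTP•Arf1 on PI4P LUVs extruded through 0.03 μm pores, with or without 124 nM coatomer and 25 μM p25 peptide. Fraction of GTP hydrolysed in 3 min at 30 °C was measured.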

[3] = tested on: ASAP1; assay: Effect of coatomer and p25 on ASAP1 GAP activity; format: biochemical; settings: 1 nM ASAP1, 3 min 30°C
Procedure, shortened: as §1

[4] = target: T1, Arf GAP2; assay: Coatomer titration in Arf GAP2 GAP assay; format: biochemical
Procedure, shortened: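 Coatomer was titrated into reactions with 11.4 nM Arf GAP2 [1–521]-His6, 0.6 μM [α32P]GTP•myrArf1 and 25 μM p25 peptide. LUVs contained PI4P and were extruded through 1.0 or 0.03 μm pores. Reactions ran 3 min at 30 °C. Read-out was hydrolysis of Arf1-bound GTP.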

[5] = target: T1, Arf GAP2; assay: Time dependence; format: biochemical
[6] = target: T1, Arf GAP2; assay: Saturation kinetics following [α^32P]GTP hydrolysis; format: biochemical; settings: 25 μM peptide, 124 nM coatomer, LUVs 0.03 μm
Procedure, shortened: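 Saturation kinetics used [α32P]GTP•Arf1, titrated into reactions with 10 nM Arf GAP2 [1–521]-His6 and 124 nM coatomer, with or without 25 μM p25 peptide. LUVs contained PI4P and were extruded through 0.03 μm pores. Reactions stopped after 3 min at 30 °C. Data were fit to Michaelis-Menten and Hill equations, with kcat calculated from Vmax; three experiments.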

[7] = target: T1, Arf GAP2; assay: Saturation kinetics, tryptophan fluorescence based assay; format: biochemical; settings: 25 μM peptide, 124 nM coatomer, LUVs 0.03 μm
Procedure, shortened: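 myrArf1•GTP was titrated into reactions with 114 nM Arf GAP2 [1–521]-His6, 124 nM coatomer and PI4P LUVs (0.03 μm pores), with or without 25 μM p25 peptide. GTP→GDP conversion was followed by tryptophan fluorescence. Readings were corrected for time-dependent fluorescence change of Arf GAP2 ± coatomer. Initial rates were fit to Michaelis-Menten and Hill equations; kcat came from Vmax.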

[8] = tested on: Arf GAP1; assay: Effect of p25 on Arf GAP1 with and without coatomer; format: biochemical; settings: 25 μM p25, 28 nM Arf GAP1, 124 nM coatomer, 3 min 30°C
[9] = tested on: [α^32P]GTP•Arf1 (myrArf1); assay: GAP assay: Arf GAP titration, hydrolysis of [α^32P]GTP bound to myrArf1; format: biochemical, Human; settings: for C50 (amount of Arf GAP needed for 50% of maximum observed hydrolysis) / Maximum GTP Hydrolysis: 0.6 μM [α^32P]GTP•Arf1, 3 min, 30 °C, mean ± SD, three experiments
[10] = tested on: coatomer; settings: ref [18]; cited from earlier work
[11] = Protein binding to LUVs; settings: 1 μM Arf GAP2; 5 min, 30°C; Coomassie Blue; not shown
Procedure, shortened: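 Sucrose-loaded LUVs (1 mM total lipid), extruded through 0.03 or 1 μm pores, were incubated with purified Arf GAP2 (1 μM) for 5 min at 30 °C. Vesicles were pelleted at 100,000 × g for 15 min at 4 °C. Bound protein was resolved by SDS-PAGE and stained with Coomassie Blue.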

[12] = target: T1, Arf GAP2; settings: tryptophan fluorescence assay; ref [33]; cited from earlier work
[13] = target: T1, Arf GAP2; format: biochemical; settings: for effect of phosphoinositide on Arf GAP2 activity: without coatomer
[14] = 11.4 nM Arf GAP2, 124 nM coatomer
[15] = LUVs 2.5% PI4P, 0.03 μm pores, 124 nM coatomer and 25 μM p25 where indicated
[16] = LUVs 2.5% PI4P, 1.0 μm pores, 124 nM coatomer and 25 μM p25 where indicated
[17] = LUVs 2.5% PIP2, 0.03 μm pores, 124 nM coatomer where indicated
[18] = LUVs 2.5% PIP2, 1.0 μm pores, 124 nM coatomer where indicated

T1 sequence (Q8N6H7 whole entry): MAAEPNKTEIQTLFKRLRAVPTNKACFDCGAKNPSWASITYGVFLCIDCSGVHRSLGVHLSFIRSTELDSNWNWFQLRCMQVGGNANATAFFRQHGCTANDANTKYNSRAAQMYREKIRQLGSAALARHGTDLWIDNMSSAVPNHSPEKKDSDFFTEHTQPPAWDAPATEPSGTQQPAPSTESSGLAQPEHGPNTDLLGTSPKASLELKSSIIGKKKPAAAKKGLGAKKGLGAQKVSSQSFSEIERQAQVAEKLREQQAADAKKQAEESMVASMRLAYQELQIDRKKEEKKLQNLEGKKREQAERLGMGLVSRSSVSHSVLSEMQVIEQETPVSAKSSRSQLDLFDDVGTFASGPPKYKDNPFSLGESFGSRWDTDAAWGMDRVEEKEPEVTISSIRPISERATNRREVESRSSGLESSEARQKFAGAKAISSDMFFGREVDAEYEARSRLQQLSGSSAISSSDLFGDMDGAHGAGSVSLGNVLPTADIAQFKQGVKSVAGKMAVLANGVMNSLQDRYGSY

CSCC[C@H](NC(=O)[C@H](CCCNC(=N)N)NC(=O)[C@@H](N)Cc1c[nH]c2ccccc12)C(=O)N[C@@H](CCCNC(=N)N)C(=O)N[C@@H](Cc1c[nH]cn1)C(=O)N[C@@H](CC(C)C)C(=O)N[C@@H](CCCCN)C(=O)N[C@@H](CO)C(=O)N[C@@H](Cc1ccccc1)C(=O)N[C@@H](Cc1ccccc1)C(=O)N[C@@H](CCC(=O)O)C(=O)N[C@@H](C)C(=O)N[C@@H](CCCCN)C(=O)N[C@@H](CCCCN)C(=O)N[C@@H](CC(C)C)C(=O)N[C@H](C(=O)O)C(C)C (H-WRMRHLKSFFEAKKLV-OH)
effect of peptide on Arf GAP2 activity [1, 14]: stimulated activity

CC[C@H](C)[C@H](NC(=O)[C@H](CC(C)C)NC(=O)[C@H](CCCCN)NC(=O)[C@H](CCCCN)NC(=O)[C@H](C)NC(=O)[C@H](CCCCN)NC(=O)[C@H](Cc1ccccc1)NC(=O)[C@H](Cc1ccccc1)NC(=O)[C@H](CCCNC(=N)N)NC(=O)[C@H](CCCNC(=N)N)NC(=O)[C@H](CC(C)C)NC(=O)[C@@H](N)Cc1ccc(O)cc1)C(=O)N[C@@H](CCC(=O)O)C(=O)O [p23] (H-YLRRFFKAKKLIE-OH; N-terminus and C-terminus assumed)
effect of peptide on Arf GAP2 activity [1, 14]: stimulated GAP activity

CC(C)C[C@H](NC(=O)[C@H](Cc1c[nH]cn1)NC(=O)[C@@H](N)CCCNC(=N)N)C(=O)N[C@@H](CCCCN)C(=O)N[C@@H](CO)C(=O)N[C@@H](Cc1ccccc1)C(=O)N[C@@H](Cc1ccccc1)C(=O)N[C@@H](CCC(=O)O)C(=O)N[C@@H](C)C(=O)N[C@@H](CCCCN)C(=O)N[C@@H](CCCCN)C(=O)N[C@@H](CC(C)C)C(=O)N[C@H](C(=O)O)C(C)C [p25] (H-RHLKSFFEAKKLV-OH; N-terminus and C-terminus assumed)
EC50 [1]: 500 ± 200 nM | effect of peptide on Arf GAP2 activity [1, 14]: stimulated GAP activity | peptide concentration above which the effect decreased ([1]; concentrations greater than, 11.4 nM Arf GAP2, 124 nM coatomer): 25 to 50 µM | effect of p25 on Arf GAP2 with coatomer ([2]; 25 μM p25, 11.4 nM Arf GAP2, 124 nM coatomer): increased the activity in the samples containing both Arf GAP2 and coatomer | Arf GAP2 activity without coatomer ([2]; 25 μM p25, 11.4 nM Arf GAP2, no coatomer): No activity was detected in the absence of coatomer | effect of p25 on Arf GAP2 without coatomer ([2]; 25 μM p25, 3.4 μM Arf GAP2, no coatomer): had no effect | effect of p25 on ASAP1 with coatomer ([3]; 25 μM p25, 124 nM coatomer): coatomer-dependent inhibition was increased by p25 | effect of p25 on ASAP1 without coatomer ([3]; 25 μM p25, no coatomer): no effect in the absence of coatomer | effect of p25 on coatomer dependence of Arf GAP2 activity ([4]; 25 μM p25, 11.4 nM Arf GAP2, 0.03 and 1.0 μm LUVs): increased the extent of hydrolysis | coatomer concentration at peak activity, with p25 ([4]; 25 μM p25 peptide, smaller LUVs, 11.4 nM Arf GAP2, 3 min, 30 °C): 100 nM | coatomer concentration below which p25 effect was greatest ([4]; smaller LUVs, 25 μM p25, 11.4 nM Arf GAP2): less than 250 nM | effect of p25 on time dependence of hydrolysis ([5]; 25 μM p25 with coatomer): accelerated hydrolysis | effect of p25 on kcat [6]: increased the kcat of the reaction | effect of p25 on kcat [7]: increased the kcat of the reaction | effect of p25 on Arf GAP1 [8]: stimulated by p25 when coatomer was present

Arf GAP2: [1–521] Arf GAP2 His6 expressed in E. coli and purified from inclusion bodies
extent of hydrolysis at highest Arf GAP2 concentration ([9]; 3.4 μM Arf GAP2, no coatomer, footnote 1): 25% – 40 | C50 (amount of Arf GAP needed for 50% of maximum observed hydrolysis) [9, 15]: > 500 nM | Maximum GTP Hydrolysis [9, 15]: 15 ± 1% | C50 (amount of Arf GAP needed for 50% of maximum observed hydrolysis) [9, 16]: > 500 nM | Maximum GTP Hydrolysis [9, 16]: 6.2 ± 1.2% | C50 (amount of Arf GAP needed for 50% of maximum observed hydrolysis) [9, 17]: > 500 nM | Maximum GTP Hydrolysis [9, 17]: 37 ± 5.2% | C50 (amount of Arf GAP needed for 50% of maximum observed hydrolysis) [9, 18]: > 500 nM | Maximum GTP Hydrolysis [9, 18]: 25 ± 2.0% | GAP activity compared to purified Arf GAP1 ([9]; no coatomer): little activity compared to purified Arf GAP1 | binding to coatomer relative to Arf GAP1 [10]: bind coatomer more tightly than does Arf GAP1 | effect of vesicle size on Arf GAP2 binding to LUVs [11]: did not detect an effect of vesicle size | effect of coatomer and curvature on Arf GAP2 [12]: stimulated by coatomer but was not affected by curvature | first order rate constant, effect of vesicle size ([5]; 3.4 μM Arf GAP2, 0.6 μM myrArf1•GTP, no coatomer): three-fold greater on the smaller vesicles than on the larger vesicles | rate constant relative to kcat of Arf GAP1 ([5]; 3.4 μM Arf GAP2, no coatomer, kcat of Arf GAP1 from ref 22): less than 1/100

phosphatidylinositol 4,5-bisphosphate [PIP2]
effect of phosphoinositide on Arf GAP2 activity [13]: affected the extent of hydrolysis but not the C50

phosphatidylinositol 4-phosphate [PI4P]
reduction of C50 by PI4P ([13]; 124 nM coatomer present): 2 fold | effect of phosphoinositide on Arf GAP2 activity [13]: had no effect by itself

B1: Arf GAP3: Arf GAP that functions with the coat protein coatomer (protein, UniProt Q9NP61 1-516, looked up)
ADP-ribosylation factor …: MGDPSKQDILTIFKRLRSVPTNKVCFDCGAKNPSWASITYGVFLCIDCSGSHRSLGVHLSFIRSTELDSNWSWFQLRCMQVGGNASASSFFHQHGCSTNDTNAKYNSRAAQLYREKIKSLASQATRKHGTDLWLDSCVVPPLSPPPKEEDFFASHVSPEVSDTAWASAIAEPSSLTSRPVETTLENNEGGQEQGPSVEGLNVPTKATLEVSSIIKKKPNQAKKGLGAKKGSLGAQKLANTCFNEIEKQAQAADKMKEQEDLAKVVSKEESIVSSLRLAYKDLEIQMKKDEKMNISGKKNVDSDRLGMGFGNCRSVISHSVTSDMQTIEQESPIMAKPRKKYNDDSDDSYFTSSSSYFDEPVELRSSSFSSWDDSSDSYWKKETSKDTETVLKTTGYSDRPTARRKPDYEPVENTDEAQKKFGNVKAISSDMYFGRQSQADYETRARLERLSASSSISSADLFEEPRKQPAGNYSLSSVLPNAPDMAQFKQGVRSVAGKLSVFANGVVTSIQDRYGS
binding to coatomer relative to Arf GAP1 [10]: bind coatomer more tightly than does Arf GAP1
